{"source": "ChEMBL document CHEMBL4619773", "about": "“Chemoreactive-Inspired Discovery of Influenza A Virus Dual Inhibitor to Block Hemagglutinin-Mediated Adsorption and Membrane Fusion” (J Med Chem, 2020)", "key": {"[1]": {"tested_on": "Influenza A virus (A/Puerto Rico/8/1934(H1N1))", "experiment": "Inhibition of Hemagglutinin T359A mutant in Influenza A virus (A/Puerto Rico/8/1934(H1N1))/H1N1 pseudovirus infected in 293FT cells assessed as reduction in virus infection at 50 ug/ml pre-treated with virus before infection and measured after 48 hrs by inverted fluorescence microscopy", "format": "cell-based", "method_in_brief": "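PR8 pseudoviruses (IAV-GFP) carrying wild-type HA or a mutant HA (T30N/E233D/T359A or T359A) were made in 293FT cells by co-transfecting HA, NA, HIV backbone and GFP reporter plasmids, and supernatants were harvested at 48 h. Pseudovirus was pretreated with compound at 50 µg/ml for 1 h at 37 °C before infection. Infected GFP-positive cells were viewed by fluorescence microscopy 48 h p.i.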"}, "[2]": {"tested_on": "Influenza A virus (A/Puerto Rico/8/1934(H1N1))", "experiment": "Inhibition of Hemagglutinin T30N/E233D/T359A mutant in Influenza A virus (A/Puerto Rico/8/1934(H1N1))/H1N1 pseudovirus infected in 293FT cells assessed as reduction in virus infection at 50 ug/ml pre-treated with virus before infection and measured after 48 hrs by inverted fluorescence microscopy", "format": "cell-based", "method_in_brief": "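GFP-reporter lentiviral pseudoviruses bearing PR8 wild-type or mutant (T30N/E233D/T359A or T359A) HA plus NA were produced in 293FT cells. Pseudovirus was pretreated with 50 µg/ml compound for 1 h at 37 °C before infection. GFP-positive cells were counted by fluorescence microscopy at 48 h p.i.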"}}, "note": "Activity calls are given as the source filed them. No cut-off for these calls is given here.", "data": [{"smiles": "CC(=O)c1cc(C)c(O)c(Cc2[nH]c3ccccc3c2Cc2c(O)c(C)cc(C(C)=O)c2O)c1O", "values": [{"measurement": "inhibition", "setting": "[1]", "value": "inactive"}, {"measurement": "inhibition", "setting": "[2]", "value": "inactive"}]}]}
